Test results published in ChEMBL document CHEMBL1156008, “Synthesis of novel isoluminol probes and their use in rapid bacterial assays” (Bioorg Med Chem Lett, 2009).
Active and inactive are the calls of the source. The calls are words filed in the database; no cut-off is given here.

Tests used:
[1] = tested on: Lactococcus lactis; test: Binding affinity to Lactococcus lactis subsp. lactis C2 ATCC 11454 membrane surface measured after second washout with buffer by fluorescence assay; format: functional
In short: (§1)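 L. lactis C2 grown 18 h at 27 °C in M17 (4% v/v inoculum). 200 µl culture, in triplicate, pelleted (9000g, 2 °C, 10 min); supernatant background subtracted. Pellet resuspended in peptide-isoluminol probe (DMF, diluted in pH 6.4 phosphate buffer, 0.01 M, 0.1 ionic strength) for 10 min at 27 °C. Fluorescence read at ex 360/em 430 nm, then repeated centrifugation/buffer washes; fraction retained calculated.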

[2] = tested on: Salmonella typhimurium; test: Binding affinity to Salmonella Typhimurium ATCC 14028 membrane surface measured after fourth washout with buffer by fluorescence assay; format: functional, organism-based; conditions: Salmonella enterica subsp. enterica serovar Typhimurium
In short: (§2)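 Cell pellets were exposed to peptide-isoluminol probe in pH 6.4 phosphate buffer (0.01 M, 0.1 ionic strength). Probe remaining on cells was then tracked through repeated buffer wash cycles by fluorescence at ex 360/em 430 nm.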

[3] = tested on: Escherichia coli; test: Binding affinity to Escherichia coli ATCC 47076 membrane surface measured after fourth washout with buffer by fluorescence assay; format: functional, organism-based; in short: as §2
[4] = tested on: Lactococcus lactis; test: Binding affinity to Lactococcus lactis subsp. lactis C2 ATCC 11454 membrane surface measured after first washout with buffer by fluorescence assay; format: functional; in short: as §1
[5] = tested on: Lactococcus lactis; test: Binding affinity to Lactococcus lactis subsp. lactis C2 ATCC 11454 membrane surface by fluorescence assay; format: functional; in short: as §1
[6] = tested on: Salmonella typhimurium; test: Binding affinity to Salmonella Typhimurium ATCC 14028 membrane surface by fluorescence assay; format: functional, organism-based; conditions: Salmonella enterica subsp. enterica serovar Typhimurium; in short: as §2
[7] = tested on: Escherichia coli; test: Binding affinity to Escherichia coli ATCC 47076 membrane surface measured after second washout with buffer by fluorescence assay; format: functional, organism-based; in short: as §2
[8] = tested on: Escherichia coli; test: Binding affinity to Escherichia coli ATCC 47076 membrane surface by fluorescence assay; format: functional, organism-based; in short: as §2
[9] = tested on: Staphylococcus aureus; test: Binding affinity to Staphylococcus aureus ATCC 25923 membrane surface measured after second washout with buffer by fluorescence assay; format: functional, organism-based; in short: as §2
[10] = tested on: Salmonella typhimurium; test: Binding affinity to Salmonella Typhimurium ATCC 14028 membrane surface measured after second washout with buffer by fluorescence assay; format: functional, organism-based; conditions: Salmonella enterica subsp. enterica serovar Typhimurium; in short: as §2
[11] = tested on: Staphylococcus aureus; test: Binding affinity to Staphylococcus aureus ATCC 25923 membrane surface by fluorescence assay; format: functional, organism-based; in short: as §2

Row | Activity [1] | Activity [2] | Activity [4] | Activity [5] [%] | Activity [6] [%] | Activity [10] | SMILES | Activity [3] | Activity [7] | Activity [8] [%] | Activity [9] | Activity [11] [%]
1 | 10% | Active | 23% | 34 | – | – | CCN(CCCCCCNC(=O)COCC(=O)N[C@@H](CCCCN)C(=O)N[C@@H](CCCCN)C(=O)N[C@@H](CCCCN)C(=O)O)c1ccc2c(=O)[nH][nH]c(=O)c2c1 | Active | – | – | – | –
2 | Active | – | Active | 15 | 15 | Active | CCN(CCCCCCNC(=O)COCC(=O)NC(CCC(=O)O)C(=O)NC(CCC(=O)O)C(=O)O)c1ccc2c(=O)[nH][nH]c(=O)c2c1 (centres undefined) | – | Active | 15 | Active | 15
